SENP8 block-1 = inhibitors of human SENP8 protease; purified SENP8, Z-RLRGG-aminoluciferin cleavage, luminescence; inhibition, % at 10 µM; 330,000 compounds, 1.2% hits; AID 2540; in the data active means inhibition above about 50%
Target sequence (Q96LD8 whole entry, looked up): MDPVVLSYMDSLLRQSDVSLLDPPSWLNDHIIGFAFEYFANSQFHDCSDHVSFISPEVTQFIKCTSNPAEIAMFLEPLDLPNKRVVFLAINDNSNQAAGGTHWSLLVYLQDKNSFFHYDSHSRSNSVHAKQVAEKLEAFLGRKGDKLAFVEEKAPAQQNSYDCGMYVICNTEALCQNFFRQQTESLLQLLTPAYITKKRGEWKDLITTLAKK
SENP7 inh = SENP7 protease inhibition; 330,000 compounds, 1.5% hits; recombinant SENP7, Z-RLRGG-aminoluciferin luminescence, 40 min; inhibition, % at 5 µM; Q9BQF6;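 active means inhibition above about 50% at the single test dose, limit read from the data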;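 further: plate controls were DMSO with enzyme for no effect and no enzyme buffer wells for full effect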
UCH37 DUB inh = blocks the human deubiquitinase UCH37. Q9Y5K5. AID 588478. purified proteasome/UCH37, Ub-AMC cleavage fluorescence. inhibition, % (concentration not given with the values). 330,000 compounds, 0.33% hits;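 active means mean inhibition over replicate wells above about 20%, limit read from the data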;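 further: 0% = compound-free wells with enzyme and 100% = wells lacking proteasome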
Target sequence (Q9Y5K5 whole entry, looked up): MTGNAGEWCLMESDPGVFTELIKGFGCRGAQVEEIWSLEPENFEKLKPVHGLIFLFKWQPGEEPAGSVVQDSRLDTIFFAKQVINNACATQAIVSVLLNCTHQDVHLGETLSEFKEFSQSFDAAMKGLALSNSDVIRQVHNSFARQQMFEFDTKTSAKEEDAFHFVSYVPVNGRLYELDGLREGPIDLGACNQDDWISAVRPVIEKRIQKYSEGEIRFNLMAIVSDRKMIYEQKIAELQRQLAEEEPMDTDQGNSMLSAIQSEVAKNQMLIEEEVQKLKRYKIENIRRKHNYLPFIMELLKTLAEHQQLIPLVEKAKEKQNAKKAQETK
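Material: human UCH37 enzyme supplied as purified proteasome complex. Measure: % inhibition of Ub-AMC cleavage fluorescence. Medium: pH 7.4 Tris-HCl (50 mM) with ovalbumin, ATP-MgCl2, DTT. Times: 30 min preincubation with enzyme, 25 min cleavage at room temperature. Detection: AMC fluorescence intensity at 355/460 nm.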
SENP1 FRET inh = inhibitors of human SENP1 SUMO protease catalytic domain. inhibition, % at 10 µM. recombinant SENP1 catalytic domain, CyPet-SUMO1-YPet FRET cleavage. 360,000 compounds, 0.21% hits. Q9P0U3. AID 624204;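 active means inhibition at least 30% at 10 µM, raw YFP signal under a set limit, fluorescence ratio 0.5 to 1.5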;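 further: 0% = enzyme with DMSO and 100% = no enzyme wells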
Target sequence (Q9P0U3 419-644 limits assumed): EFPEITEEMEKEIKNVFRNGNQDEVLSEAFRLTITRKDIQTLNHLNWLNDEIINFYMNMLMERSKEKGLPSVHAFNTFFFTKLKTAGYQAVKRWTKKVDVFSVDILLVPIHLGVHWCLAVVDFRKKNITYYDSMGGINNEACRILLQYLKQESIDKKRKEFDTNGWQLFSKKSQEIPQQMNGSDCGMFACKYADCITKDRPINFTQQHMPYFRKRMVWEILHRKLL
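System: Recombinant human SENP1 catalytic domain, His6-tagged | Incubation: Enzyme reaction for 50 min at room temperature, dark | Medium: Tris pH 8 with BME, BSA, NP40 and catalase | Also added: 25 nM SUMO1 FRET substrate | Compound: 10 µM single point, 0.5% DMSO | Measured by: FRET fluorescence in CFP and YFP emission channels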
SENP6 inh = inhibitors of human SENP6 protease | Q9GZR1 | Recombinant SENP6 catalytic domain, aminoluciferin luminescence | inhibition, % at 10 µM | 330,000 compounds, 1.8% hits;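 active means inhibition above about 50% at the single tested dose, limit read from the data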;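 further: plate controls were DMSO wells with enzyme for no effect and DMSO wells lacking enzyme for full effect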
SENP8 block-2 = SENP8 (human) protease inhibition | recombinant SENP8, Nedd8 substrate fluorescence | 360,000 compounds, 0.64% hits | inhibition, % at 20 µM | Q96LD8; in the data active means inhibition mostly above about 40%, no sharp cut-off; inactive means mostly below about 27%
SENP8 confirm = confirmation of human SENP8 protease inhibitors. Recombinant SENP8, Z-RLRGG-aminoluciferin luminescence, 60 min. shares compounds with SENP7 inh. 6,200 compounds, 40% hits. inhibition, % at 12.5 µM;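 active means mean inhibition across replicates above about 50%, limit read from the data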
SENP6 confirm = confirmation of human SENP6 protease inhibitors; shares compounds with SENP7 inh; recombinant SENP6, Z-RLRGG-aminoluciferin luminescence; 6,200 compounds, 58% hits; inhibition, % at 12.5 µM
SENP7 conf = confirmation of human SENP7 protease inhibitors; shares compounds with SENP7 inh; AID 488917; recombinant SENP7, Z-RLRGG-aminoluciferin luminescence, 40 min; inhibition, % at 12.5 µM; 6,200 compounds, 69% hits
Casp3 SENP sel = inhibits human caspase-3 in SENP selectivity test; shares compounds with SENP7 inh; purified caspase-3, Z-DEVD-aminoluciferin luminescence, 60 min; inhibition, % at 12.5 µM; 6,200 compounds, 60% hits; AID 488918;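 active means mean inhibition above about 50%, limit read from the data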;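 further: plate controls were enzyme with DMSO for no effect and wells without caspase-3 for full effect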
Luc interf = interferes with luciferase luminescence in SENP counter-screen; 6,200 compounds, 39% hits; Pre-incubated SENP8/Z-RLRGG-aminoluciferin, luciferase luminescence interference; inhibition, % at 12.5 µM; AID 488919; shares compounds with SENP7 inh;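 active means mean inhibition above about 50% when retested at one dose, limit read from the data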;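 further: plate controls were DMSO wells with completed reaction for no effect and substrate without enzyme for full effect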
The depositor's hits bear a star; i = inactive; / = no result shown. Shown are actives, neighbours in structure and some others; about 2.6% of the full set was active somewhere.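 How the source made its calls, unless noted: active means mean inhibition above about 50% in the one-dose retest (limit read from the data); inactive means the rest.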

SMILES | SENP8 block-1 | SENP7 inh | UCH37 DUB inh | SENP1 FRET inh | SENP6 inh | SENP8 block-2 | SENP8 confirm | SENP6 confirm | SENP7 conf | Casp3 SENP sel | Luc interf
N/C(=N/OC(=O)c1ccccc1F)c1nonc1N | 93.2* | 98.1* | / | -0.7 | 97.8* | 20.7 | 94.8* | 95.3* | 101.3* | 96.6* | 95.5*
COc1ccc(-c2csc(NC(=O)CSc3ncn[nH]3)n2)cc1OC | -12.5 | -5.7 | 2.5 | 2.4 | -1.5 | 14.3 | / | / | / | / | /
COc1ccc2nc(NC(=O)c3ccc([N+](=O)[O-])o3)sc2c1 | 16.2 | 43.5 | 2.9 | -8.7 | 62.6* | -31.7 | 45.7 | 68.0* | 74.0* | 14.4 | 31.7
COc1c(Cl)cc(C(=O)Nc2ccccc2C(=O)O)cc1Cl | 69.3* | 5.7 | 2.1 | 0.5 | 76.1* | 7.1 | 81.4* | 79.1* | 86.5* | 36.2 | 83.7*
Cc1cc(C(=O)N/N=C/c2ccccc2)c(C)o1 | 34.4 | 73.6* | / | 1.0 | 47.2 | 20.7 | 59.3* | 57.3* | 84.8* | 83.2* | 60.4*
O=C(NN=Cc1c(Cl)[nH]c2ccccc12)c1sc2ccccc2c1Cl | / | / | -5.7 | / | / | / | / | / | / | / | /
CCOc1ccc(NC(=O)Nc2cccnc2)cc1 | 22.5 | 57.9* | 0.9 | 2.3 | 60.1* | 17.6 | 22.1 | 24.0 | 74.7* | 74.0* | 46.6
CSc1ccc(/C=N/NC(=O)c2cccs2)cc1 | 74.0* | 88.5* | / | 1.3 | 82.9* | -384.6 | 26.0 | 66.3* | 97.9* | 86.3* | 85.4*
CC(C)CN1C(=O)c2ccc(C(=O)Nc3ccccc3C(=O)O)cc2C1=O | 82.2* | 43.3 | 6.2 | 2.8 | 87.2* | 22.3 | 87.5* | 87.8* | 98.1* | 88.1* | 88.9*
CCn1c(C)nc2cc(C(=O)NN=Cc3cccc(O)c3O)ccc21 | / | / | 4.1 | / | / | / | / | / | / | / | /
Oc1ccc(N=Nc2ccc(Br)cc2)c(O)c1 | 95.6* | 88.6* | / | 4.1 | 98.8* | 26.8 | 92.9* | 92.9* | 98.3* | 71.7* | 82.1*
O=C(Nc1ccc(Cl)cn1)c1cc2ccccc2o1 | 59.3* | 79.4* | -1.2 | 3.1 | 73.6* | 8.0 | 9.1 | 63.7* | 81.7* | 70.3* | 28.5
Clc1ccc(-n2ncc3c(N4CCCCCC4)ncnc32)cc1 | 86.4* | 91.3* | 7.5 | -15.6 | 94.5* | 6.5 | 47.2 | 53.0* | 72.4* | 57.3* | 1.2
Nc1cccc(-c2nc3ccc(N)cc3s2)c1 | 93.7* | 97.5* | i | -78.2 | 97.0* | -402.9 | 97.7* | 98.3* | 101.8* | 97.2* | 96.4*
O=C1CC(c2ccccc2)Oc2cc(O)cc(O)c21 (centres undefined) | 36.0 | 17.5 | 3.4 | 1.1 | 26.4 | 2.0 | / | / | / | / | /
O=S(=O)(NC1CCCCC1NCc1ccco1)c1ccc(Cl)cc1 (centres undefined) | -3.7 | 91.7* | -0.3 | -2.4 | -21.9 | 14.0 | -3.8 | 1.9 | 8.7 | 5.6 | -0.6
COc1ccccc1N1C(=O)c2ccccc2NC1c1ccncc1 (centres undefined) | -7.9 | -3.3 | -66.8 | -1.6 | 15.1 | -456.9 | / | / | / | / | /
Oc1ccc(/C=N/Nc2nccnc2Cl)cc1 | 97.9* | 98.8* | / | 1.7 | 96.7* | -61.1 | 98.5* | 99.2* | 102.4* | 98.2* | 97.9*
CC(=NNC(=O)c1nc2ccccn2c1C)c1ccc2c(c1)OCO2 | / | / | 1.0 | / | / | / | / | / | / | / | /
COc1cc(/C=C2/CCc3ccccc3C2=O)cc(OC)c1OC | -1.5 | 6.2 | 3.9 | 4.9 | -8.1 | 4.8 | / | / | / | / | /
Cc1ccc(/C=N/Nc2ccc3ccccc3n2)o1 | 85.0* | 88.3* | / | -16.9 | 78.7* | -457.4 | 92.8* | 92.8* | 100.0* | 91.7* | 85.1*
Cc1ccc(N=C/C(C(=O)C(F)(F)F)=C(\O)c2cccs2)cc1 | 20.0 | 96.2* | -4.4 | -20.9 | 26.7 | -50.0 | 10.4 | 6.5 | 0.0 | 28.6 | 55.5*
O=C(O)c1ccc2nc(-c3ccccc3)sc2c1 | 94.2* | 100.0* | 3.7 | 3.1 | 97.8* | -7.6 | 98.3* | 99.2* | 101.8* | 96.4* | 97.7*
N/C(=N\OC(=O)c1ccc(Cl)cc1)c1nonc1N | 94.2* | 99.5* | / | 3.4 | 97.2* | 0.2 | 98.0* | 99.6* | 103.1* | 98.1* | 95.3*
Nc1nonc1C(=O)NN=Cc1ccc(-c2cccc(C(=O)O)c2)o1 | / | / | -38.0 | / | / | / | / | / | / | / | /
SMILES | SENP8 block-1 | SENP7 inh | UCH37 DUB inh | SENP1 FRET inh | SENP6 inh | SENP8 block-2 | SENP8 confirm | SENP6 confirm | SENP7 conf | Casp3 SENP sel | Luc interf
CCC(C)Nc1nc(N)c([N+](=O)[O-])c(Nc2ccccc2OC)n1 (centres undefined) | -3.6 | -5.8 | / | 0.7 | 2.7 | 22.5 | / | / | / | / | /
O=C(N/N=C/c1c(Cl)cccc1Cl)c1n[nH]c2c1CCCC2 | 67.9* | 70.8* | / | 1.2 | 28.3 | 13.2 | 13.3 | 71.5* | 92.4* | 79.8* | 6.7
CCC(C)COC(=O)c1ccc(C(=O)O)cc1 (centres undefined) | 25.7 | 2.0 | -2.9 | 0.7 | 62.3* | 26.1 | 41.5 | 45.0 | 81.2* | 85.6* | 70.1*
S=c1[nH]nc(Cc2ccc(Br)cc2)n1N=Cc1ccc(Cl)cc1 | / | / | 3.0 | / | / | / | / | / | / | / | /
COc1cc(-c2cnc3c(NC=O)cc(-c4ccc(N5CCN(C)CC5)cc4)cn23)cc(OC)c1OC | / | / | / | 21.1 | / | -264.1 | / | / | / | / | /
Cc1sc(NC(=O)c2ccccc2)c(C#N)c1-c1ccccc1 | 25.4 | -5.2 | -71.1 | -13.8 | 61.6* | -3.3 | 5.7 | -7.1 | 28.8 | 15.5 | 1.0
O=C(Nc1ccc2c(c1)OCO2)c1ccncc1 | -17.4 | -14.9 | 1.8 | 2.0 | -2.8 | 14.2 | / | / | / | / | /
Cc1ccc2occ(C=NNC(=O)[C@@H](N)Cc3ccccc3)c(=O)c2c1 | / | / | -33.6 | / | / | / | / | / | / | / | /
O=C(Nc1cccc(O)c1)C(=O)Nc1ccccn1 | 87.4* | 97.4* | 3.8 | 2.8 | 96.1* | 16.3 | 93.1* | 93.1* | 100.3* | 96.5* | 81.9*
Brc1ccc(N=NNc2ccccc2)cc1 | 12.0 | 20.4 | / | 0.2 | 51.2* | 37.8 | 67.8* | 74.4* | 88.5* | 28.5 | 46.5
CCOc1cc(C(=S)N2CCCC2)ccc1OCc1ccccc1 | 1.4 | 4.6 | 1.2 | 0.8 | 0.1 | 23.7 | / | / | / | / | /

Screening results from PubChem.
